# Experimental data reported in ChEMBL document CHEMBL1141529, “Design and synthesis of 3-arylpyrrolidine-2-carboxamide derivatives as melanocortin-4 receptor ligands” (Bioorg Med Chem Lett, 2008).
# How the values were obtained:
# Melanocortin receptor 4 [1] = biological target: T1, Melanocortin receptor 4 (Homo sapiens, UniProt P32245); assay: Displacement of [125]NDPMSH from human MC4 receptor expressed in HEK293 cells; assay type: cell-based
# Melanocortin receptor 4 [2] = biological target: T1, Melanocortin receptor 4; assay: Antagonist activity at MC4 receptor assessed as inhibition of alpha-MSH-stimulated cAMP production; assay type: functional
# Melanocortin receptor 4 [3] = biological target: T1, Melanocortin receptor 4; assay: Agonist activity at MC4 receptor by cAMP assay; assay type: functional
# [4] = Half life in rat at 5 mg/kg, iv; assay type: ADME, organism-based; design: dose 5 mg/kg, route intravenous; settings: in vivo
# How it was run: (§1)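 Single intravenous injection at 5 mg/kg in rats. Clearance, volume of distribution and half-life are derived from plasma concentrations.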
# [5] = Plasma clearance in rat at 5 mg/kg, iv; assay type: ADME, organism-based; design: dose 5 mg/kg, route intravenous; how it was run: as §1
# [6] = Absolute bioavailability in rat at 10 mg/kg, po; assay type: ADME, organism-based; settings: in vivo
# How it was run: (§2)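 Rats dosed orally at 10 mg/kg. Cmax and AUC are plasma values. Absolute bioavailability is referenced to a separate intravenous 5 mg/kg dose.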
# [7] = Volume of distribution in rat at 5 mg/kg, iv; assay type: ADME, organism-based; design: dose 5 mg/kg, route intravenous; settings: in vivo; how it was run: as §1
# [8] = Cmax in rat at 10 mg/kg, po; assay type: ADME, organism-based; design: dose 10 mg/kg, route oral; settings: in vivo; how it was run: as §2
# Rattus norvegicus = assay: AUC in rat at 10 mg/kg, po; assay type: ADME, organism-based, Plasma; design: dose 10 mg/kg, route oral; settings: in vivo; how it was run: as §2
# T1 sequence (P32245 whole entry): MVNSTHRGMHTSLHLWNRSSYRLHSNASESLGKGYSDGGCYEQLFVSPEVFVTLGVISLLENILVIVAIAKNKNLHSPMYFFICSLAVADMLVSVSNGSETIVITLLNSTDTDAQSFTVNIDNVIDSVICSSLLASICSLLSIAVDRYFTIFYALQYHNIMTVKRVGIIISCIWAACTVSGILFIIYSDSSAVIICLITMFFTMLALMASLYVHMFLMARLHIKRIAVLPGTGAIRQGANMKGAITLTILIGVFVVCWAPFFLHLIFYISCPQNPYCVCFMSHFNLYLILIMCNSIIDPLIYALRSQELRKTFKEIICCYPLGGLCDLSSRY
Compound,Ki (Melanocortin receptor 4 [1]) [nM],also measured
CC(=O)N1CC[C@H](c2ccc(C)cc2)[C@@H]1C(=O)N1CCN(c2ccc(C)cc2[C@@H](N)C(C)C)CC1,97,
Cc1ccc(N2CCN(C(=O)[C@H]3[C@@H](c4ccc(Cl)cc4)CCN3C(=O)C(C)(C)C)CC2)c([C@@H](N)C(C)C)c1,7.2,
CCOC(=O)N1CC[C@@H](c2ccc(Cl)cc2)[C@H]1C(=O)N1CCN(c2ccc(C)cc2[C@@H](N)C(C)C)CC1,130,
Cc1ccc(N2CCN(C(=O)[C@@H]3[C@@H](c4ccc(Cl)cc4)CCN3C(=O)C(C)(C)C)CC2)c([C@@H](N)C(C)C)c1,79,
CC(=O)N1CC[C@H](c2ccc(Cl)cc2)[C@H]1C(=O)N1CCN(c2ccc(C)cc2[C@@H](N)C(C)C)CC1,78,
CC(C)C[C@H](N)c1cc(C(F)(F)F)ccc1N1CCN(C(=O)C2(Cc3ccc(Cl)cc3)COC(=O)N2)CC1 (some centres undefined),550,
CC(=O)N1CC[C@H](c2ccc(Cl)cc2)[C@@H]1C(=O)N1CCN(c2ccc(C)cc2[C@@H](N)C(C)C)CC1 (stereo in doubt; form 2),11,IC50 (Melanocortin receptor 4 [2]): 520 nM
Cc1ccc(N2CCN(C(=O)[C@@H]3[C@H](c4ccc(Cl)cc4)CCN3C(=O)N(C)C)CC2)c([C@@H](N)C(C)C)c1,190,
Cc1ccc(N2CCN(C(=O)[C@H]3[C@@H](c4ccc(Cl)cc4)CCN3C)CC2)c([C@@H](N)C(C)C)c1,160,
CC(C)C[C@H](N)c1cc(C(F)(F)F)ccc1N1CCN(C(=O)C2NCCC2c2ccc(Cl)cc2)CC1 (some centres undefined),98,
CC(C)[C@H](N)c1cccc(F)c1N1CCN(C(=O)[C@@H]2NCC[C@@H]2c2ccc(Cl)cc2)CC1,,IC50 (Melanocortin receptor 4 [2]): 960 nM
Cc1ccc(N2CCN(C(=O)[C@@H]3NCC[C@@H]3c3ccc(Cl)cc3)CC2)c([C@@H](N)C(C)C)c1,52,IC50 (Melanocortin receptor 4 [2]): 310 nM
Cc1ccc(N2CCN(C(=O)[C@H]3[C@@H](c4ccc(Cl)cc4)CCN3C(=O)OC(C)C)CC2)c([C@@H](N)C(C)C)c1,12,
Cc1ccc(N2CCN(C(=O)C3NCCC3c3ccc(Cl)cc3)CC2)c([C@@H](N)C(C)C)c1 (some centres undefined),56,
Cc1ccc(N2CCN(C(=O)[C@@H]3[C@@H](c4ccc(Cl)cc4)CCN3C(=O)C3CCC3)CC2)c([C@@H](N)C(C)C)c1,55,
CCOC(=O)N1CC[C@H](c2ccc(Cl)cc2)[C@@H]1C(=O)N1CCN(c2ccc(F)cc2[C@@H](N)C(C)C)CC1,74,
Cc1ccc(N2CCN(C(=O)[C@H]3[C@@H](c4ccc(Cl)cc4)CCN3C(C)C)CC2)c([C@@H](N)C(C)C)c1,110,
Cc1ccc(N2CCN(C(=O)[C@@H]3[C@@H](c4ccc(Cl)cc4)CCN3C(=O)OC(C)C)CC2)c([C@@H](N)C(C)C)c1,68,
COC(=O)N1CC[C@@H](c2ccc(Cl)cc2)[C@H]1C(=O)N1CCN(c2ccc(C)cc2[C@@H](N)C(C)C)CC1,53,
CC(=O)N1CC[C@@H](c2ccc(Cl)cc2)[C@H]1C(=O)N1CCN(c2ccc(C)cc2[C@@H](N)C(C)C)CC1,120,
CC(=O)N1CC[C@H](c2ccccc2)[C@@H]1C(=O)N1CCN(c2ccc(C)cc2[C@@H](N)C(C)C)CC1,1800,
COC(=O)N1CC[C@H](c2ccc(Cl)cc2)[C@@H]1C(=O)N1CCN(c2ccc(C)cc2[C@@H](N)C(C)C)CC1 (stereo in doubt; form 1),17,IC50 (Melanocortin receptor 4 [2]): 720 nM
Cc1ccc(N2CCN(C(=O)[C@@H]3[C@@H](c4ccc(Cl)cc4)CCN3C(=O)[C@H]3Cc4ccccc4CN3)CC2)c([C@@H](N)C(C)C)c1,92,EC50 (Melanocortin receptor 4 [3]): 15000 nM; Emax (Melanocortin receptor 4 [3]): 21%
CC(C)C[C@H](N)c1cc(Cl)ccc1N1CCN(C(=O)[C@@H]2NCC[C@@H]2c2ccc(Cl)cc2Cl)CC1,,IC50 (Melanocortin receptor 4 [2]): 1500 nM

Compound,Ki (Melanocortin receptor 4 [1]) [nM],also measured
CCOC(=O)N1CC[C@H](c2ccc(Cl)cc2)[C@@H]1C(=O)N1CCN(c2ccc(C)cc2[C@@H](N)C(C)C)CC1 (stereo in doubt; form 2),11,
Cc1ccc(N2CCN(C(=O)[C@H]3[C@@H](c4ccc(Cl)cc4)CCN3C(=O)N(C)C)CC2)c([C@@H](N)C(C)C)c1 (stereo in doubt; form 2),6.5,half-life [4]: 4.3 h; clearance [5]: 20 mL/min/kg; bioavailability [6]: 7.2%; IC50 (Melanocortin receptor 4 [2]): 93 nM; Vd [7]: 17.2 L/kg; Cmax [8]: 35 ng/mL; AUC (Rattus norvegicus): 533 ng·h/mL
CC(=O)N1CC[C@H](c2ccc(Cl)cc2)[C@@H]1C(=O)N1CCN(c2ccc(C)cc2[C@@H](N)C(C)C)CC1 (stereo in doubt; form 1),24,
CCC(=O)N1CC[C@H](c2ccc(Cl)cc2)[C@H]1C(=O)N1CCN(c2ccc(C)cc2[C@@H](N)C(C)C)CC1,62,
CC(C)C[C@H](N)c1cc(C(F)(F)F)ccc1N1CCN(C(=O)[C@@H]2NCC[C@@H]2c2ccc(Cl)cc2)CC1,,IC50 (Melanocortin receptor 4 [2]): 2400 nM
CCCC(=O)N1CC[C@H](c2ccc(Cl)cc2)[C@H]1C(=O)N1CCN(c2ccc(C)cc2[C@@H](N)C(C)C)CC1,52,
COC(=O)N1CC[C@H](c2ccc(Cl)cc2)[C@H]1C(=O)N1CCN(c2ccc(C)cc2[C@@H](N)C(C)C)CC1,59,
CC(C)[C@H](N)c1cccc(F)c1N1CCN(C(=O)C2NCCC2c2ccc(Cl)cc2)CC1 (some centres undefined),110,
CC(=O)N1CC[C@@H](c2ccc(Cl)cc2)[C@@H]1C(=O)N1CCN(c2ccc(C)cc2[C@@H](N)C(C)C)CC1,180,
CC(=O)N1CC[C@H](c2ccc(F)cc2)[C@@H]1C(=O)N1CCN(c2ccc(C)cc2[C@@H](N)C(C)C)CC1,330,
CCOC(=O)N1CC[C@H](c2ccc(Cl)cc2)[C@@H]1C(=O)N1CCN(c2ccc(Cl)cc2[C@@H](N)C(C)C)CC1,18,
CC(C)C[C@H](N)c1cc(C(F)(F)F)ccc1N1CCN(C(=O)C2NC(=O)CC2c2ccc(Cl)cc2)CC1 (some centres undefined),340,
CC(=O)N1CC[C@H](c2ccc(C(F)(F)F)cc2)[C@@H]1C(=O)N1CCN(c2ccc(C)cc2[C@@H](N)C(C)C)CC1,54,
CC(C)C[C@H](N)c1cc(Cl)ccc1N1CCN(C(=O)C2NCCC2c2ccc(Cl)cc2Cl)CC1 (some centres undefined),190,
Cc1ccc(N2CCN(C(=O)[C@H]3[C@@H](c4ccc(Cl)cc4)CCN3C(=O)N(C)C)CC2)c([C@@H](N)C(C)C)c1 (stereo in doubt; form 1),7.4,IC50 (Melanocortin receptor 4 [2]): 190 nM
CCOC(=O)N1CC[C@H](c2ccc(Cl)cc2)[C@@H]1C(=O)N1CCN(c2ccccc2[C@@H](N)C(C)C)CC1,94,
Cc1ccc(N2CCN(C(=O)[C@H]3[C@@H](c4ccc(Cl)cc4)CCN3C(=O)[C@H]3Cc4ccccc4CN3)CC2)c([C@@H](N)C(C)C)c1,1.1,EC50 (Melanocortin receptor 4 [3]): 3500 nM; Emax (Melanocortin receptor 4 [3]): 44%
COC(=O)N1CC[C@H](c2ccc(Cl)cc2)[C@@H]1C(=O)N1CCN(c2ccc(C)cc2[C@@H](N)C(C)C)CC1 (stereo in doubt; form 2),18,
COc1ccc([C@H]2CCN(C(C)=O)[C@H]2C(=O)N2CCN(c3ccc(C)cc3[C@@H](N)C(C)C)CC2)cc1,45,
Cc1ccc(N2CCN(C(=O)[C@H]3[C@@H](c4ccc(Cl)cc4)CCN3S(C)(=O)=O)CC2)c([C@@H](N)C(C)C)c1,40,
CCOC(=O)N1CC[C@H](c2ccc(Cl)cc2)[C@@H]1C(=O)N1CCN(c2ccc(C)cc2[C@@H](N)C(C)C)CC1 (stereo in doubt; form 1),16,IC50 (Melanocortin receptor 4 [2]): 640 nM
CC(C)[C@H](N)c1cccc(F)c1N1CCN(C(=O)C2NCCC2c2ccc(Cl)cc2Cl)CC1 (some centres undefined),560,
CCOC(=O)N1CC[C@H](c2ccc(Cl)cc2)[C@H]1C(=O)N1CCN(c2ccc(C)cc2[C@@H](N)C(C)C)CC1,42,
CC(C)C[C@H](N)c1cc(Cl)ccc1N1CCN(C(=O)C2NCCC2c2ccc(Cl)cc2)CC1 (some centres undefined),96,
